Results: ChEMBL document CHEMBL3580574, “Design, Synthesis, and Biological Evaluation of Hexacyclic Tetracyclines as Potent, Broad Spectrum Antibacterial Agents” (J Med Chem, 2015)
≈ marks a conversion by molar mass, not a printed value.

Assays:
Format in all cases: functional
Pseudomonas aeruginosa [1] = assay: Antibacterial activity against Pseudomonas aeruginosa 1145 infected in immunocompetent BALB/c mouse lung infection model assessed as log reduction in colony forming units at 40 mg/kg, iv bid administered at 2 hrs and 12 hrs post-infection measured 24 hrs post-drug treatment
In short: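 Female BALB/c mice (18−20 g) received intranasal inoculum under light anesthesia. IV treatment at 2 and 12 h postinfection, six mice per group per dose. An untreated group was harvested at 2 h. Lungs were taken 24 h after treatment start, weighed, homogenized, diluted and plated on MacConkey medium overnight at 37 °C, 5% CO2. Read-out: CFU per gram lung.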

Pseudomonas aeruginosa [2] = assay: Antibacterial activity against Pseudomonas aeruginosa 1145 assessed as bacterial growth inhibition by susceptibility testing assay
In short: (§1)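 Broth microdilution MIC per CLSI in 96-well plates; compound stocks prepared and serially diluted in sterile deionized water; cation-adjusted Mueller Hinton broth prepared fresh and held at 4 °C before testing, supplemented with lysed horse blood as appropriate; runs accepted when comparator antibiotics fell within QC ranges for appropriate ATCC quality control strains.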

Escherichia coli [3] = assay: Antibacterial activity against Escherichia coli 107 ATCC 25922 assessed as bacterial growth inhibition by susceptibility testing assay; settings: Escherichia coli, 107 ATCC 25922; read-out: MIC
In short: (§2)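 Broth microdilution MIC per CLSI in cation-adjusted Mueller Hinton broth, made fresh and held at 4 °C before testing. Medium supplemented with lysed horse blood where appropriate. Compound stocks prepared and serially diluted in sterile deionized water. Runs were accepted against QC ranges for comparator antibiotics and ATCC QC strains.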

Streptococcus pneumoniae = assay: Antibacterial activity against tet(M) tetracycline-resistant Streptococcus pneumoniae 160 assessed as bacterial growth inhibition by susceptibility testing assay; settings: Streptococcus pneumoniae, 160; read-out: MIC
Enterobacter cloacae = assay: Antibacterial activity against tet(A) tetracycline-resistant Enterobacter cloacae 603 assessed as bacterial growth inhibition by susceptibility testing assay; settings: Enterobacter cloacae, 603; read-out: MIC; in short: as §1
Proteus mirabilis = assay: Antibacterial activity against Proteus mirabilis 385 assessed as bacterial growth inhibition by susceptibility testing assay; settings: Proteus mirabilis, 385; read-out: MIC; in short: as §2
Staphylococcus aureus [4] = assay: Antibacterial activity against tet(K) tetracycline-resistant Staphylococcus aureus 158 assessed as bacterial growth inhibition by susceptibility testing assay; settings: Staphylococcus aureus, 158; read-out: MIC
Burkholderia cenocepacia = assay: Antibacterial activity against Burkholderia cenocepacia 240 assessed as bacterial growth inhibition by susceptibility testing assay; settings: Burkholderia cenocepacia, 240; read-out: MIC
In short: (§3)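 Medium supplemented with lysed horse blood where appropriate. Compound stocks prepared and serially diluted in sterile deionized water. Runs were accepted against QC ranges for comparator antibiotics and ATCC QC strains.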

Staphylococcus aureus [5] = assay: Antibacterial activity against Staphylococcus aureus 101 ATCC 29213 assessed as bacterial growth inhibition by susceptibility testing assay; settings: Staphylococcus aureus, 101 ATCC 29213; read-out: MIC; in short: as §2
Enterococcus faecium = assay: Antibacterial activity against tet(M) tetracycline-resistant Enterococcus faecium 404 assessed as bacterial growth inhibition by susceptibility testing assay; settings: Enterococcus faecium, 404; read-out: MIC
[6] = test system: Stenotrophomonas maltophilia; assay: Antibacterial activity against Stenotrophomonas maltophilia 256 assessed as bacterial growth inhibition by susceptibility testing assay; settings: Stenotrophomonas maltophilia, 256; read-out: MIC; in short: as §3
Pseudomonas aeruginosa [7] = assay: Antibacterial activity against Pseudomonas aeruginosa 555 BAA-47 assessed as bacterial growth inhibition by susceptibility testing assay; settings: Pseudomonas aeruginosa, 555 BAA-47; read-out: MIC; in short: as §2
Staphylococcus aureus [8] = assay: Antibacterial activity against methicillin-resistant, tet(M) tetracycline-resistant Staphylococcus aureus 161 assessed as bacterial growth inhibition by susceptibility testing assay; settings: Staphylococcus aureus, 161; read-out: MIC; in short: as §1
Acinetobacter baumannii = assay: Antibacterial activity against tet(B) tetracycline-resistant Acinetobacter baumannii 250 assessed as bacterial growth inhibition by susceptibility testing assay; settings: Acinetobacter baumannii, 250; read-out: MIC; in short: as §1
Klebsiella pneumoniae = assay: Antibacterial activity against Klebsiella pneumoniae 457 harboring CTX-M-15 gene assessed as bacterial growth inhibition by susceptibility testing assay; settings: Klebsiella pneumoniae, 457; read-out: MIC; in short: as §1
Escherichia coli [9] = assay: Antibacterial activity against tet(A) tetracycline-resistant Escherichia coli 155 assessed as bacterial growth inhibition by susceptibility testing assay; settings: Escherichia coli, 155; read-out: MIC; in short: as §1
Enterococcus faecalis = assay: Antibacterial activity against tet(M) tetracycline-resistant Enterococcus faecalis 327 assessed as bacterial growth inhibition by susceptibility testing assay; settings: Enterococcus faecalis, 327; read-out: MIC; in short: as §1

Question: Which log10CFU/g (Pseudomonas aeruginosa [1]) does the source give for `C[C@@H](O)[C@H]1C(=O)N2C(C(=O)O)=C(S[C@@H]3CN[C@H](C(=O)N(C)C)C3)[C@H](C)[C@H]12` [MEROPENEM] here?
Answer: 2

Question: And the MIC (Pseudomonas aeruginosa [2])?
Answer: 4 µg/mL (≈ 10.4 µM)

Question: Which results are given for `CN(C)[C@@H]1C(O)=C(C(N)=O)C(=O)[C@@]2(O)C(O)=C3C(=O)c4c(O)c5c(c(F)c4C[C@H]3C[C@@H]12)[C@@H]1[C@@H](CCN1CCO)CN5`?
Answer: MIC (Escherichia coli [3]): 1 µg/mL (≈ 1.75 µM); MIC (Streptococcus pneumoniae): 0.125 µg/mL (≈ 0.218 µM); MIC (Enterobacter cloacae): 16 µg/mL (≈ 27.9 µM); MIC (Proteus mirabilis): 8 µg/mL (≈ 14 µM); MIC (Staphylococcus aureus [4]): 0.25 µg/mL (≈ 0.437 µM); MIC (Burkholderia cenocepacia): > 32 µg/mL; MIC (Staphylococcus aureus [5]): 2 µg/mL (≈ 3.49 µM); MIC (Enterococcus faecium): 1 µg/mL (≈ 1.75 µM); MIC [6]: 32 µg/mL (≈ 55.9 µM); MIC (Pseudomonas aeruginosa [7]): 32 µg/mL (≈ 55.9 µM); MIC (Staphylococcus aureus [8]): 4 µg/mL (≈ 6.99 µM); MIC (Acinetobacter baumannii): > 32 µg/mL; MIC (Klebsiella pneumoniae): 4 µg/mL (≈ 6.99 µM); MIC (Escherichia coli [9]): 16 µg/mL (≈ 27.9 µM); MIC (Enterococcus faecalis): 1 µg/mL (≈ 1.75 µM)

Question: `CN(C)[C@@H]1C(O)=C(C(N)=O)C(=O)[C@@]2(O)C(O)=C3C(=O)c4c(O)c5c(c(OC(F)(F)F)c4C[C@H]3C[C@@H]12)[C@@H]1[C@H](CN5)CC2COCCN21` (some centres not stated) was tested. Which MIC (Escherichia coli [3]) did it give?
Answer: 4 µg/mL (≈ 6.15 µM)

Question: What about the MIC (Streptococcus pneumoniae) of the same compound?
Answer: 0.0625 µg/mL (≈ 0.0961 µM)

Question: What about the MIC (Enterobacter cloacae) of the same compound?
Answer: > 32 µg/mL

Question: What about the MIC (Proteus mirabilis) of the same compound?
Answer: > 32 µg/mL

Question: What about the MIC (Staphylococcus aureus [4]) of the same compound?
Answer: 0.5 µg/mL (≈ 0.769 µM)

Question: And the MIC (Burkholderia cenocepacia)?
Answer: > 32 µg/mL

Question: And the MIC (Staphylococcus aureus [5])?
Answer: 2 µg/mL (≈ 3.07 µM)

Question: What about the MIC (Enterococcus faecium) of the same compound?
Answer: 0.25 µg/mL (≈ 0.384 µM)

Question: And the MIC [6]?
Answer: 16 µg/mL (≈ 24.6 µM)

Question: And the MIC (Pseudomonas aeruginosa [7])?
Answer: > 32 µg/mL

Question: And the MIC (Staphylococcus aureus [8])?
Answer: 4 µg/mL (≈ 6.15 µM)

Question: And the MIC (Acinetobacter baumannii)?
Answer: 16 µg/mL (≈ 24.6 µM)

Question: And the MIC (Klebsiella pneumoniae)?
Answer: > 32 µg/mL

Question: And the MIC (Escherichia coli [9])?
Answer: 16 µg/mL (≈ 24.6 µM)

Question: What about the MIC (Enterococcus faecalis) of the same compound?
Answer: 0.5 µg/mL (≈ 0.769 µM)

Question: How did the MIC (Escherichia coli [3]) turn out when `CN(C)c1cc(NC(=O)CNC(C)(C)C)c(O)c2c1C[C@H]1C[C@H]3[C@H](N(C)C)C(O)=C(C(N)=O)C(=O)[C@@]3(O)C(O)=C1C2=O` [TIGECYCLINE] was run?
Answer: 0.125 µg/mL (≈ 0.213 µM)

Question: And the MIC (Streptococcus pneumoniae)?
Answer: 0.0156 µg/mL (≈ 0.0266 µM)

Question: What about the MIC (Enterobacter cloacae) of the same compound?
Answer: 4 µg/mL (≈ 6.83 µM)

Question: And the MIC (Proteus mirabilis)?
Answer: 4 µg/mL (≈ 6.83 µM)

Question: And the MIC (Staphylococcus aureus [4])?
Answer: 0.125 µg/mL (≈ 0.213 µM)

Question: What about the MIC (Burkholderia cenocepacia) of the same compound?
Answer: 16 µg/mL (≈ 27.3 µM)

Question: And the MIC (Staphylococcus aureus [5])?
Answer: 0.0625 µg/mL (≈ 0.107 µM)

Question: What about the MIC (Enterococcus faecium) of the same compound?
Answer: 0.0312 µg/mL (≈ 0.0533 µM)

Question: And the MIC [6]?
Answer: 2 µg/mL (≈ 3.41 µM)

Question: What about the MIC (Pseudomonas aeruginosa [7]) of the same compound?
Answer: 16 µg/mL (≈ 27.3 µM)

Question: What about the MIC (Staphylococcus aureus [8]) of the same compound?
Answer: 0.125 µg/mL (≈ 0.213 µM)

Question: What about the MIC (Acinetobacter baumannii) of the same compound?
Answer: 8 µg/mL (≈ 13.7 µM)

Question: What about the MIC (Klebsiella pneumoniae) of the same compound?
Answer: 1 µg/mL (≈ 1.71 µM)

Question: And the MIC (Escherichia coli [9])?
Answer: 1 µg/mL (≈ 1.71 µM)

Question: What about the MIC (Enterococcus faecalis) of the same compound?
Answer: 0.125 µg/mL (≈ 0.213 µM)

Question: What does the source list for `CN(C)[C@@H]1C(O)=C(C(N)=O)C(=O)[C@@]2(O)C(O)=C3C(=O)c4c(O)c5c(c(F)c4C[C@H]3C[C@@H]12)[C@@H]1[C@@H](CCN1CCNCC(F)F)CN5`?
Answer: MIC (Escherichia coli [3]): 0.25 µg/mL (≈ 0.393 µM); MIC (Streptococcus pneumoniae): ≤ 0.0156 µg/mL; MIC (Enterobacter cloacae): 8 µg/mL (≈ 12.6 µM); MIC (Proteus mirabilis): 8 µg/mL (≈ 12.6 µM); MIC (Staphylococcus aureus [4]): 0.0312 µg/mL (≈ 0.0491 µM); MIC (Burkholderia cenocepacia): 32 µg/mL (≈ 50.3 µM); MIC (Staphylococcus aureus [5]): 0.5 µg/mL (≈ 0.787 µM); MIC (Enterococcus faecium): 0.0625 µg/mL (≈ 0.0983 µM); MIC [6]: 4 µg/mL (≈ 6.29 µM); MIC (Pseudomonas aeruginosa [7]): > 32 µg/mL; MIC (Staphylococcus aureus [8]): 1 µg/mL (≈ 1.57 µM); MIC (Acinetobacter baumannii): 8 µg/mL (≈ 12.6 µM); MIC (Klebsiella pneumoniae): 4 µg/mL (≈ 6.29 µM); MIC (Escherichia coli [9]): 4 µg/mL (≈ 6.29 µM); MIC (Enterococcus faecalis): 0.125 µg/mL (≈ 0.197 µM)
